Active and inactive are the calls of the source. The rule behind the calls is not given here.
How the values were obtained:
[1] = tested on: MDA-MB-231; experiment: Cell cycle arrest in human MDA-MB-231 cells assessed as accumulation of 4N cells at 36.0 uM after 24 hrs by flow cytometry; format: functional
[2] = tested on: UO-31; experiment: Cytotoxicity against human UO31 cells; format: functional
In short: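 NCI in vitro antitumor screening protocol; GI50 taken as the concentration giving 50% reduction in cell growth.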

[3] = tested on: U-251; experiment: Cytotoxicity against human U251 cells; format: functional
In short: (§1)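 Tested in the NCI in vitro antitumor screening protocol across a tumor cell line panel. GI₅₀ is the concentration producing a 50% reduction in cell growth.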

[4] = tested on: K562; experiment: Cytotoxicity against human K562 cells; format: functional; in short: as §1
[5] = tested on: MDA-MB-231; experiment: Effect on microtubule depolymerization in human MDA-MB-231 cells at 36 uM after 2 hrs; format: functional, cell-based
In short: (§2)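 MDA-MB-231/ATCC cells grown on glass coverslips (1 × 10⁴ cells) for 24 h, then exposed to 3.6, 9, 18, 27 or 36 µM at 37 °C for 2 h. Fixed in 4% paraformaldehyde, permeabilized with Triton X-100, and immunostained for α-tubulin and ninein with DAPI counterstain. Interphase microtubule networks compared with untreated cells by confocal microscopy.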

[6] = tested on: MDA-MB-231; experiment: Cell cycle arrest in human MDA-MB-231 cells assessed as accumulation of >4N cells at 18.0 uM after 72 hrs by flow cytometry; format: functional
[7] = tested on: K562; experiment: Cell cycle arrest in human K562 cells assessed as accumulation at sub-G1 phase at 50 uM after 24 hrs by flow cytometry; format: functional
In short: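 K-562 human leukemia cells were grown in RPMI 1640 with 10% fetal calf serum, glutamine and penicillin/streptomycin at 37 °C in 5% CO₂. Cells were exposed to compound at 50 µM for 24 h, then pelleted and PBS-washed. They were fixed in ice-cold ethanol for 30 min, treated with 1 mg/mL RNase A at 37 °C for 30 min, and stained with propidium iodide and Triton X-100 for 30 min at room temperature in the dark. Per-phase and sub-G1 percentages came from flow cytometry gating.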

[8] = tested on: SNB-75; experiment: Cytotoxicity against human SNB75 cells; format: functional; in short: as §1
[9] = tested on: MDA-MB-231; experiment: Cell cycle arrest in human MDA-MB-231 cells assessed as accumulation of 2N cells at 27.0 uM after 72 hrs by flow cytometry; format: functional
[10] = tested on: MDA-MB-231; experiment: Cell cycle arrest in human MDA-MB-231 cells assessed as accumulation at sub-G1 phase at 36.0 uM after 24 hrs by flow cytometry; format: functional
[11] = tested on: SN12C; experiment: Cytotoxicity against human SN12C cells; format: functional; in short: as §1
[12] = tested on: NCI/ADR-RES; experiment: Cytotoxicity against human NCI/ADR-RES cells; format: functional; in short: as §1
[13] = tested on: MDA-MB-231; experiment: Effect on microtubule depolymerization in human MDA-MB-231 cells at 27 uM after 2 hrs; format: functional, cell-based; in short: as §2
[14] = tested on: MDA-MB-231; experiment: Cell cycle arrest in human MDA-MB-231 cells assessed as accumulation of 4N cells at 3.6 uM after 72 hrs by flow cytometry; format: functional
[15] = tested on: SNB-19; experiment: Cytotoxicity against human SNB19 cells; format: functional; in short: as §1
[16] = tested on: MDA-MB-231; experiment: Cell cycle arrest in human MDA-MB-231 cells assessed as accumulation at sub-G1 phase at 3.6 uM after 72 hrs by flow cytometry; format: functional
[17] = tested on: SK-MEL-5; experiment: Cytotoxicity against human SK-MEL5 cells; format: functional; in short: as §1
[18] = tested on: MDA-MB-231; experiment: Cell cycle arrest in human MDA-MB-231 cells assessed as accumulation of 4N cells at 18.0 uM after 24 hrs by flow cytometry; format: functional
[19] = tested on: MDA-MB-231; experiment: Cell cycle arrest in human MDA-MB-231 cells assessed as accumulation of 4N cells at 27.0 uM after 72 hrs by flow cytometry; format: functional
[20] = Cytotoxicity against human […] cells; format: functional; in short: as §1
[21] = tested on: MDA-MB-231; experiment: Cell cycle arrest in human MDA-MB-231 cells assessed as accumulation of >4N cells at 3.6 uM after 24 hrs by flow cytometry; format: functional
[22] = tested on: MDA-MB-231; experiment: Cell cycle arrest in human MDA-MB-231 cells assessed as accumulation of >4N cells at 36.0 uM after 72 hrs by flow cytometry; format: functional
[23] = tested on: HOP-92; experiment: Cytotoxicity against human HOP92 cells; format: functional; in short: as §1
[24] = tested on: SF-268; experiment: Cytotoxicity against human SF268 cells; format: functional; in short: as §1
[25] = tested on: MDA-MB-231; experiment: Effect on microtubule depolymerization in human MDA-MB-231 cells at 18 uM after 2 hrs; format: functional, cell-based; in short: as §2
[26] = tested on: KM12; experiment: Cytotoxicity against human KM12 cells; format: functional; in short: as §1
[27] = tested on: MDA-MB-231; experiment: Effect on microtubule depolymerization in human MDA-MB-231 cells assessed as disorganized microtubule cytoskeleton at 3.6 uM after 2 hrs relative to control; format: functional, cell-based; in short: as §2
[28] = tested on: MDA-MB-231; experiment: Cell cycle arrest in human MDA-MB-231 cells assessed as accumulation of >4N cells at 3.6 uM after 72 hrs by flow cytometry; format: functional
[29] = Inhibition of bovine tubulin polymerization; set-up: species or system Bos taurus
In short: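 Purified bovine tubulin incubated at 37 °C in buffer containing 20% glycerol and 1 mM GTP, with test compound at 3.6–36 µM. Polymerization followed kinetically by the increase in fluorescence. Colchicine and paclitaxel served as controls.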

[30] = tested on: BT-549; experiment: Cytotoxicity against human BT549 cells; format: functional; in short: as §1
[31] = tested on: MDA-MB-231; experiment: Cell cycle arrest in human MDA-MB-231 cells assessed as accumulation of 2N cells at 36.0 uM after 24 hrs by flow cytometry; format: functional
[32] = tested on: RXF 393; experiment: Cytotoxicity against human RXF393 cells; format: functional; in short: as §1
[33] = tested on: TK-10; experiment: Cytotoxicity against human TK10 cells; format: functional; in short: as §1
[34] = tested on: MDA-MB-231; experiment: Cell cycle arrest in human MDA-MB-231 cells assessed as accumulation at sub-G1 phase at 3.6 uM after 24 hrs by flow cytometry; format: functional
[35] = tested on: SR; experiment: Cytotoxicity against human SR cells; format: functional; in short: as §1
[36] = tested on: MDA-MB-231; experiment: Cell cycle arrest in human MDA-MB-231 cells assessed as accumulation of 4N cells at 36.0 uM after 72 hrs by flow cytometry; format: functional
[37] = tested on: OVCAR-5; experiment: Cytotoxicity against human OVCAR5 cells; format: functional; in short: as §1
[38] = read-out: LC50 (the source's name)

Nc1ccccc1C#C/C=C\C#Cc1ccccc1C(F)(F)F
Activity [1]: 33.6% | GI50 [2]: 3.06 µM | TGI [2]: 25.1 µM | CC50 [2, 38]: 94.9 µM | GI50 [3]: 0.666 µM | TGI [3]: 17.5 µM | CC50 [3, 38]: 45.4 µM | GI50 [4]: 1 µM | TGI [4]: 0.845 µM | CC50 [4, 38]: 62.7 µM | Activity [5]: Active | Activity [6]: 13% | Activity [7]: 19.4% | TGI [8]: 18.8 µM | GI50 ([8]; read-out: GI50): 0.0869 µM | CC50 [8, 38]: 100 µM | GI50 ([8]; read-out: pGI50 (converted)): 0.0794 µM | Activity [9]: 6.8% | Activity [10]: 23.6% | GI50 [11]: 0.348 µM | TGI [11]: 6.52 µM | CC50 [11, 38]: 30.9 µM | GI50 [12]: 0.249 µM | TGI [12]: 0.68 µM | CC50 [12, 38]: 28.5 µM | Activity [13]: Active | Activity [14]: 19.2% | GI50 [15]: 11.3 µM | TGI [15]: 39.9 µM | CC50 [15, 38]: > 100 µM | Activity [16]: 47.2% | GI50 [17]: 0.541 µM | TGI [17]: 15 µM | CC50 [17, 38]: 42.2 µM | Activity [18]: 31.9% | Activity [19]: 15% | GI50 [20]: 0.746 µM | TGI [20]: > 100 µM | CC50 [20, 38]: > 100 µM | Activity [21]: 31.3% | Activity [22]: 9.7% | GI50 [23]: 20.4 µM | TGI [23]: 48.6 µM | CC50 [23, 38]: > 100 µM | GI50 [24]: 0.65 µM | TGI [24]: 19.7 µM | CC50 [24, 38]: 64.3 µM | Activity [25]: Active | GI50 [26]: 0.371 µM | TGI [26]: 20.3 µM | CC50 [26, 38]: > 100 µM | Activity [27]: Active | Activity [28]: 10.3% | IC50 [29]: 9 µM | GI50 [30]: 0.699 µM | TGI [30]: 17.3 µM | CC50 [30, 38]: 43.4 µM | Activity [31]: 10.4% | GI50 [32]: 0.808 µM | TGI [32]: 4.62 µM | CC50 [32, 38]: 30.5 µM | GI50 [33]: 8.3 µM | TGI [33]: 27.9 µM | CC50 [33, 38]: 78.4 µM | Activity [34]: 23.6% | GI50 [35]: 0.247 µM | TGI [35]: 0.691 µM | CC50 [35, 38]: > 100 µM | Activity [36]: 14.5% | GI50 [37]: 1.35 µM | TGI [37]: 7.02 µM | CC50 [37, 38]: 37.5 µM
